Results on 14 molecules are retold here after publication PMC4143156 (Journal of immunology (Baltimore, Md. : 1950), 2008).

For experiment [1], the target named is Water soluble DQ2 (sDQ2), thrombin-cleaved (human). As to the kind of experiment: peptide dissociation followed by MALDI-TOF MS.
Experiment [2] concerns the target Water soluble DR3 (sDR3), thrombin-cleaved (human). The experiment can be described thus: peptide dissociation followed by MALDI-TOF MS.
The target in a further experiment is water soluble DQ2 (sDQ2) (Homo sapiens, UniProt P01909+P01920, A45G/A70V/D89A/E106A/E77G/E98D/H199R/L107V/N214S/P84L/P87L/T103K/T109R/T172A/T60S/V78E/V99I/Y58L/Y62S/Y69I/Y79F). Type of experiment: binding. Particulars: ratio of t1/2 without DM to t1/2 with 6 μM DM; sDQ2 complexes.
The target of experiment [3] is HLA-DQ2 (DQA1*0501, DQB1*0201) (Homo sapiens, UniProt P01909+P01920, A45G/A70V/D89A/E106A/E77G/E98D/H199R/L107V/N214S/P84L/P87L/T103K/T109R/T172A/T60S/V78E/V99I/Y58L/Y62S/Y69I/Y79F). Particulars: DQ2 affinity purified from B-LCL; ref [3],[4]; cited from earlier work.
Experiment [4] has as its target water soluble DR3 (sDR3) (Homo sapiens, UniProt P01903+P01911, A100K/A102G/A103R/A169T/F55Y/I96L/K41T/L162R/M171V/P40S/Q125H/Q178H/Q39Y/R42S/S66N/T106N/W38E/Y61H). The format is binding. Particulars: ratio of t1/2 without DM to t1/2 with 6 μM DM; sDR3 complex; listed as DR3-CLIP1. The gist of the method: (§1)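 Incubated at 37°C, pH 5.0 citrate phosphate, ±6 μM soluble DM, with 35 μM competitor MT 65kDa 3-13; stopped with cold pH 7.2 buffer. Released peptides were quantified by MALDI-TOF MS against added isotopic indicator peptides.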

Experiment [5] concerns water soluble DR3 (sDR3). Type of experiment: binding, human. Particulars: pH 5, without DM. In short, it runs like this:
as §1

Experiment [6] concerns the target HLA-DQ2 (DQA1*0501, DQB1*0201) (human (endogenous in B-LCL)). The experiment can be described thus: affinity purification with mass spectrometry.
For experiment [7] the target is unchanged. As to the kind of experiment: affinity purification with mass spectrometry. This is another data set of the same source.
The target in experiment [8] is HLA-DR3 (DRA1*0101, DRB1*0301) (human (endogenous in B-LCL)). As to the kind of experiment: affinity purification with mass spectrometry.

Like-named read-outs stand apart in the source and are kept apart here.

Consider “CLIP1 M91A released peptide of sDQ2-CLIP1 M91A”, for which, in experiment [1], the t1/2 of DM-mediated dissociation (6 μM DM) came out at 0.7 h and the t1/2 of spontaneous dissociation turned out to be 13.1 h.
In the same order, the values of “CLIP1 M91P released peptide of sDQ2-CLIP1 M91P” are 8.9 h and 93.6 h.
Consider “CLIP1 released peptide of sDQ2-CLIP1 and sDR3-CLIP1”, for which the t1/2 of DM-mediated dissociation (6 μM DM) in experiment [1] came out at 9 h; in [2], 0.25 h. In addition, the t1/2 of spontaneous dissociation was found to be 144 h in experiment [1] and 61.5 h in [2].
As for CLIP2 released peptide of sDQ2-CLIP2, in experiment [1], the t1/2 of DM-mediated dissociation (6 μM DM) was determined as 5 h and the t1/2 of spontaneous dissociation came to 142 h.
Regarding RDSGMATPLLMQALPM GALGAGSLVPR [CLIP2], the “DM-mediated increase in dissociation” value at water soluble DQ2 (sDQ2) amounted to 28x. The “IC50 values/affinity for DQ2 compared to conventional CLIP (CLIP1) peptides” value in experiment [3] is on record as “lower”.
For “RDSGPVSKARMATPLLMQAGAGSLVPR [CLIP1 M91A]”, the “DM-mediated increase in dissociation” value on water soluble DQ2 (sDQ2) came to 19x.
For RDSGPVSKMRMATPLLMQAGAGSLVPR [CLIP1], the “DM-mediated increase in dissociation” value is listed as 246x on water soluble DR3 (sDR3) [4] and 16x on water soluble DQ2 (sDQ2). The “Faster spontaneous release from DR3 compared to CLIP1 and CLIP2 from sDQ2” value in the experiment on water soluble DR3 (sDR3) [5] worked out at 2 fold.
“RDSGPVSKPRMATPLLMQAGAGSLVPR [CLIP1 M91P]”: the “DM-mediated increase in dissociation” value at water soluble DQ2 (sDQ2) is reported as 11x.
Consider PKPPKPVSKMRMATPLLMQALP [Ii82-103], for which the pmol of peptide eluted from 50 μg of affinity-purified class II in [6] amounted to 36.8 pmol; in experiment [7] it was 16.5 pmol; in experiment [8], 113 pmol.
As for LPKPPKPVSKMRMATPLLMQALPM [Ii81-104], in experiment [8], the pmol of peptide eluted from 50 μg of affinity-purified class II came out at 42.4 pmol.
As to LPKPPKPVSKMRMATPLLMQA [Ii81-101], the pmol of peptide eluted from 50 μg of affinity-purified class II stood at 88.4 pmol in experiment [6], 31.5 pmol in [7] and 106 pmol in experiment [8].
Take LPKPPKPVSKMRMATPLLMQALP [Ii81-103]: the pmol of peptide eluted from 50 μg of affinity-purified class II in [6] worked out at 71.1 pmol; in [7] it was 79.5 pmol.
In the same order, the values of MATPLLMQALPMGALP [Ii93-108] are 156 pmol and 159 pmol.
Molecule MATPLLMQALPMGALPQ [Ii93-109] gave a pmol of peptide eluted from 50 μg of affinity-purified class II in experiment [6] of 3.8 pmol.
